According to ChEMBL document CHEMBL2390837, “Synthesis, cytotoxic activity and DNA-interaction studies of novel anthraquinone-thiosemicarbazones with tautomerizable methylene group” (Eur J Med Chem, 2013):
The source made the active and inactive calls. No cut-off for these calls is given here.

Columns and labels:
HeLa [1] = test: Induction of apoptosis in human HeLa cells at IC90 after 24 hrs by propidium iodide staining-based FACS flow cytometric analysis in presence of caspase-8 inhibitor Z-IETD-FMK; format: functional, cell-based
MDA-MB-453 = test: Cytotoxicity against human MDA-MB-453 cells after 72 hrs by MTT assay; format: functional, cell-based; details: MDA-MB-453, 72 h
In short: (§1)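 Cells seeded in 96-well plates: HeLa 2000, MDA-MB-361 7000, MDA-MB-453 3000, K562, A549 and MRC-5 5000 per well. Compounds added at 5–100 μM (final), DMSO ≤0.5%, in RPMI-1640 with 10% FBS. Added after 24 h, except K562 at 2 h after seeding. Exposure 72 h, then MTT 4 h at 37 °C, SDS solubilization, A570 read. IC50 is the mean ± SD of three independent experiments.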

HeLa [2] = test: Cell cycle arrest in human HeLa cells assessed as accumulation at G2/M phase at 2 times IC50 after 24 hrs by propidium iodide staining-based FACS flow cytometric analysis (reference value: 21.66%); format: functional
HeLa [3] = test: Cell cycle arrest in human HeLa cells assessed as accumulation at S phase at IC50 after 24 hrs by propidium iodide staining-based FACS flow cytometric analysis (reference value: 16.22%); format: functional
K562 = test: Cytotoxicity against human K562 cells after 72 hrs by MTT assay; format: functional, cell-based; details: K562, 72 h; in short: as §1
HeLa [4] = test: Cell cycle arrest in human HeLa cells assessed as accumulation at G2/M phase at IC50 after 24 hrs by propidium iodide staining-based FACS flow cytometric analysis (reference value: 21.66%); format: functional
Escherichia coli [5] = test: Induction of Escherichia coli XL1 blue pUC18 DNA cleavage assessed as conversion of supercoiled DNA to relaxed circular DNA at 1:2 compound to iron molar ratio after 90 mins by agarose gel electrophoresis in presence of Fe2+
In short: (§2)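 AQ-thiosemicarbazone (4 μL of 10 mM) preincubated 60 min at 37 °C in bicarbonate buffer with 2 μL of FeSO₄ or FeCl₃ (20 mM or 40 mM stock). pUC18 (2 μL) then added and incubated a further 90 min. Products run on 1% agarose in TAE at 80 V and stained with ethidium bromide (0.5 µg/mL).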

Escherichia coli [6] = test: Induction of Escherichia coli XL1 blue pUC18 DNA cleavage assessed as conversion of supercoiled DNA to relaxed circular DNA at 2 mM after 90 mins by agarose gel electrophoresis
In short: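 Supercoiled pUC18 (262 ng, from E. coli XL1 blue) incubated with 2 mM compound in 20 μL of 40 mM bicarbonate buffer pH 8.4 at 37 °C for 90 min. Reaction stopped with loading buffer. Analyzed on 1% agarose in TAE pH 8.24 at 80 V and stained with ethidium bromide (0.5 µg/mL).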

HeLa [7] = test: Cell cycle arrest in human HeLa cells assessed as accumulation at G1 phase at IC50 after 24 hrs by propidium iodide staining-based FACS flow cytometric analysis (reference value: 51.97%); format: functional
[8] = tested on: Radical scavenging activity; test: Antioxidant activity assessed as DPPH radical scavenging activity after 30 mins by spectrophotometric analysis; format: functional
In short: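 Test solutions at 8–1000 μM in methanol mixed 1:1 by volume with 200 μM DPPH in methanol, kept 30 min in the dark at room temperature. Absorbance read at 517 nm against blanks without DPPH. Percent scavenging = (A_DPPH − A_sample)/A_DPPH × 100. IC50 (concentration halving DPPH absorbance) read from a plot of % versus concentration. Ascorbic acid and BHT used as standards.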

DNA = test: Binding affinity to calf thymus DNA at 20 to 80 uM after 1.5 hrs by UV-vis spectrophotometric analysis; format: nucleic-acid assay; details: Bos taurus
In short: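 UV–Vis spectra (200–800 nm, 1 cm cells) of compound at 20, 40, 60 or 80 μM, with or without 0.12 mM CT-DNA. CT-DNA was dissolved in 10 mM Tris-HCl pH 7.9. Mixtures were in 40 mM bicarbonate buffer pH 8.4, incubated 1.5 h at 37 °C with occasional vortexing.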

Escherichia coli [9] = test: Induction of Escherichia coli XL1 blue pUC18 DNA cleavage assessed as conversion of supercoiled DNA to relaxed circular DNA at 1:1 compound to iron molar ratio after 90 mins by agarose gel electrophoresis in presence of Fe3+; in short: as §2
HeLa [10] = test: Cytotoxicity against human HeLa cells after 72 hrs by MTT assay; format: functional, cell-based; in short: as §1
HeLa [11] = test: Cell cycle arrest in human HeLa cells assessed as accumulation at subG1 phase after 24 hrs by propidium iodide staining-based FACS flow cytometric analysis; format: functional
HeLa [12] = test: Cell cycle arrest in human HeLa cells assessed as accumulation at subG1 phase at IC50 after 24 hrs by propidium iodide staining-based FACS flow cytometric analysis (reference value: 9.10%); format: functional
MDA-MB-361 = test: Cytotoxicity against human MDA-MB-361 cells after 72 hrs by MTT assay; format: functional, cell-based; details: MDA-MB-361, 72 h; in short: as §1
Escherichia coli [13] = test: Induction of Escherichia coli XL1 blue pUC18 DNA cleavage assessed as conversion of supercoiled DNA to relaxed circular DNA at 1:1 compound to iron molar ratio after 90 mins by agarose gel electrophoresis in presence of Fe2+; in short: as §2
HeLa [14] = test: Cell cycle arrest in human HeLa cells assessed as accumulation at subG1 phase at 2 times IC50 after 24 hrs by propidium iodide staining-based FACS flow cytometric analysis (reference value: 9.10%); format: functional
MRC5 = test: Cytotoxicity against human MRC5 cells after 72 hrs by MTT assay; format: cell-based; details: MRC5, 72 h; in short: as §1
HeLa [15] = test: Induction of apoptosis in human HeLa cells at IC90 after 24 hrs by propidium iodide staining-based FACS flow cytometric analysis in presence of caspase-9 inhibitor Z-LEHD-FMK; format: functional, cell-based
Escherichia coli [16] = test: Induction of Escherichia coli XL1 blue pUC18 DNA cleavage assessed as conversion of supercoiled DNA to relaxed circular DNA at 1:2 compound to iron molar ratio after 90 mins by agarose gel electrophoresis in presence of Fe3+; in short: as §2
HeLa [17] = test: Induction of apoptosis in human HeLa cells at IC90 after 24 hrs by propidium iodide staining-based FACS flow cytometric analysis in presence of caspase-3 inhibitor Z-DEVD-FMK; format: functional, cell-based
HeLa [18] = test: Cell cycle arrest in human HeLa cells assessed as accumulation at S phase at 2 times IC50 after 24 hrs by propidium iodide staining-based FACS flow cytometric analysis (reference value: 16.22%); format: functional
A549 = test: Cytotoxicity against human A549 cells after 72 hrs by MTT assay; format: functional, cell-based; details: A549, 72 h; in short: as §1
HeLa [19] = test: Cell cycle arrest in human HeLa cells assessed as accumulation at G1 phase at 2 times IC50 after 24 hrs by propidium iodide staining-based FACS flow cytometric analysis (reference value: 51.97%); format: functional

**Q.** `CCCCCCNC(=S)N/N=C(/CC(=O)c1cccc2c1C(=O)c1ccccc1C2=O)C(=O)OCC` was tested. Which Activity (HeLa [1]) did it give?
**A.** Active

**Q.** What about the IC50 (MDA-MB-453) of the same molecule?
**A.** 19.6 µM

**Q.** What about the Activity (HeLa [2]) of the same molecule?
**A.** 3.84%

**Q.** And the Activity (HeLa [3])?
**A.** 14.62%

**Q.** What about the IC50 (K562) of the same molecule?
**A.** 5.86 µM

**Q.** And the Activity (HeLa [4])?
**A.** 19.83%

**Q.** And the Activity (Escherichia coli [5])?
**A.** Active

**Q.** And the Activity (Escherichia coli [6])?
**A.** inactive

**Q.** And the Activity (HeLa [7])?
**A.** 37.89%

**Q.** And the IC50 [8]?
**A.** 26.1 µM

**Q.** And the Activity (DNA)?
**A.** Active

**Q.** What about the Activity (Escherichia coli [9]) of the same molecule?
**A.** inactive

**Q.** And the IC50 (HeLa [10])?
**A.** 7.66 µM

**Q.** What about the Activity (HeLa [11]) of the same molecule?
**A.** Dose-dependent effect

**Q.** And the Activity (HeLa [12])?
**A.** 25.02%

**Q.** And the IC50 (MDA-MB-361)?
**A.** 4.45 µM

**Q.** What about the Activity (Escherichia coli [13]) of the same molecule?
**A.** inactive

**Q.** And the Activity (HeLa [14])?
**A.** 37.32%

**Q.** And the IC50 (MRC5)?
**A.** 42.1 µM

**Q.** And the Activity (HeLa [15])?
**A.** Active

**Q.** What about the Activity (Escherichia coli [16]) of the same molecule?
**A.** inactive

**Q.** And the Activity (HeLa [17])?
**A.** Active

**Q.** What about the Activity (HeLa [18]) of the same molecule?
**A.** 17.17%

**Q.** And the IC50 (A549)?
**A.** 43.6 µM

**Q.** And the Activity (HeLa [19])?
**A.** 36.66%
